From ChEMBL document CHEMBL4689842, “EUbOPEN Chemogenomics Library wave 1” (2021)

Assays:
Type in all cases: toxicity, cell-based
HEK-293T = assay: Incucyte cell viability with HEK293T; details: human, 10 µM, compound concentration 10 uM; also: filed as whole numbers so only -1 and 0 and 1 occur
U2OS = assay: Incucyte cell viability with U2OS; details: human, 10 µM, compound concentration 10 uM; also: filed as whole numbers so only -1 and 0 and 1 occur
Fibroblast [1] = assay: Multiplex assay against human fibroblast
Outline: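 Tubulin, mitochondrial-mass and membrane-permeability phenotypes are per cents of healthy-nucleus cells. Cells were gated by CellPathfinder machine learning into Hoechst high-intensity objects or normal cells, normal cells into healthy, pyknosed or fragmented nuclei, and pyknosed cells into mitotic or apoptotic. Before that, live cells stained at seeding with Hoechst33342, BioTracker Green Microtubule Cytoskeleton Dye, MitoTracker Red and Annexin V Alexa Fluor 680 were imaged on a CQ1 microscope at 37°C and 5% CO2 after compound addition.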

Fibroblast [2] = assay: Incucyte cell viability with human fibroblast; details: 10 µM, compound concentration 10 uM; also: filed as whole numbers so only -1 and 0 and 1 occur
[3] = 0 h, replicate number 2, timepoint 0 hours
[4] = 6 h, replicate number 1, timepoint 6 hours
[5] = 12 h, replicate number 1, timepoint 12 hours
[6] = 18 h, replicate number 1, timepoint 18 hours
[7] = 24 h, replicate number 1, timepoint 24 hours
[8] = 12 h, 1 µM, compound concentration 1 uM, replicate 1
[9] = 12 h, 1 µM, compound concentration 1 uM, replicate 2
[10] = 12 h, 10 µM, compound concentration 10 uM, replicate 1
[11] = 12 h, 10 µM, compound concentration 10 uM, replicate 2
[12] = 24 h, 1 µM, compound concentration 1 uM, replicate 1
[13] = 24 h, 1 µM, compound concentration 1 uM, replicate 2
[14] = 24 h, 10 µM, compound concentration 10 uM, replicate 1
[15] = 24 h, 10 µM, compound concentration 10 uM, replicate 2
[16] = 48 h, 1 µM, compound concentration 1 uM, replicate 1
[17] = 48 h, 1 µM, compound concentration 1 uM, replicate 2
[18] = 48 h, 10 µM, compound concentration 10 uM, replicate 1
[19] = 48 h, 10 µM, compound concentration 10 uM, replicate 2

## COc1cc2c(NC3CCN(C(C)C)CC3)nc(N3CCC(F)(F)CC3)nc2cc1OCCCN1CCCC1
HEK-293T; [3]
  Growth Rate: 1
HEK-293T; [4]
  Growth Rate: 0
HEK-293T; [5]
  Growth Rate: 0
HEK-293T; [6]
  Growth Rate: 0
HEK-293T; [7]
  Growth Rate: 0
U2OS; 0 h, replicate number 1, timepoint 0 hours
  Growth Rate: 1
U2OS; [3]
  Growth Rate: 0
U2OS; [4]
  Growth Rate: 1
U2OS; [5]
  Growth Rate: 1
U2OS; [6]
  Growth Rate: 1
U2OS; [7]
  Growth Rate: 1
Fibroblast [1]; [8]
  Population Apoptotic (%): 70%
  Population Fragmented Nuclei (%): 30%
  Population Healthy Nuclei (%): 48%
  Population Hoechst High Intensity Objects (%): 11%
  Population Membrane Permeable-Phenotype (%): 16%
  Population Mitochondria Different-Phenotype (%): 11%
  Population Mitotic Cells (%): 29%
  Population Normal (%): 88%
  Population Pyknosed Nuclei (%): 21%
  Population Tubulin-Different-Phenotype (%): 38%
  Total Cell Count: 127
Fibroblast [1]; [9]
  Population Apoptotic (%): 30%
  Population Fragmented Nuclei (%): 20%
  Population Healthy Nuclei (%): 67%
  Population Hoechst High Intensity Objects (%): 5%
  Population Membrane Permeable-Phenotype (%): 3%
  Population Mitochondria Different-Phenotype (%): 22%
  Population Mitotic Cells (%): 70%
  Population Normal (%): 94%
  Population Pyknosed Nuclei (%): 11%
  Population Tubulin-Different-Phenotype (%): 19%
  Total Cell Count: 105
Fibroblast [1]; [10]
  Population Apoptotic (%): 61%
  Population Fragmented Nuclei (%): 16%
  Population Healthy Nuclei (%): 47%
  Population Hoechst High Intensity Objects (%): 33%
  Population Membrane Permeable-Phenotype (%): 10%
  Population Mitochondria Different-Phenotype (%): 13%
  Population Mitotic Cells (%): 38%
  Population Normal (%): 66%
  Population Pyknosed Nuclei (%): 35%
  Population Tubulin-Different-Phenotype (%): 35%
  Total Cell Count: 239
Fibroblast [1]; [11]
  Population Apoptotic (%): 66%
  Population Fragmented Nuclei (%): 11%
  Population Healthy Nuclei (%): 76%
  Population Hoechst High Intensity Objects (%): 8%
  Population Membrane Permeable-Phenotype (%): 66%
  Population Mitochondria Different-Phenotype (%): 97%
  Population Mitotic Cells (%): 33%
  Population Normal (%): 91%
  Population Pyknosed Nuclei (%): 11%
  Population Tubulin-Different-Phenotype (%): 97%
  Total Cell Count: 89
Fibroblast [1]; [12]
  Population Apoptotic (%): 65%
  Population Fragmented Nuclei (%): 35%
  Population Healthy Nuclei (%): 47%
  Population Hoechst High Intensity Objects (%): 20%
  Population Membrane Permeable-Phenotype (%): 15%
  Population Mitochondria Different-Phenotype (%): 4%
  Population Mitotic Cells (%): 34%
  Population Normal (%): 79%
  Population Pyknosed Nuclei (%): 17%
  Population Tubulin-Different-Phenotype (%): 34%
  Total Cell Count: 167
Fibroblast [1]; [13]
  Population Apoptotic (%): 29%
  Population Fragmented Nuclei (%): 14%
  Population Healthy Nuclei (%): 68%
  Population Hoechst High Intensity Objects (%): 8%
  Population Membrane Permeable-Phenotype (%): 2%
  Population Mitochondria Different-Phenotype (%): 7%
  Population Mitotic Cells (%): 70%
  Population Normal (%): 91%
  Population Pyknosed Nuclei (%): 16%
  Population Tubulin-Different-Phenotype (%): 12%
  Total Cell Count: 113
Fibroblast [1]; [14]
  Population Apoptotic (%): 63%
  Population Fragmented Nuclei (%): 22%
  Population Healthy Nuclei (%): 42%
  Population Hoechst High Intensity Objects (%): 37%
  Population Membrane Permeable-Phenotype (%): 4%
  Population Mitochondria Different-Phenotype (%): 9%
  Population Mitotic Cells (%): 36%
  Population Normal (%): 62%
  Population Pyknosed Nuclei (%): 35%
  Population Tubulin-Different-Phenotype (%): 43%
  Total Cell Count: 271
Fibroblast [1]; [15]
  Population Apoptotic (%): 90%
  Population Fragmented Nuclei (%): 18%
  Population Healthy Nuclei (%): 59%
  Population Hoechst High Intensity Objects (%): 7%
  Population Membrane Permeable-Phenotype (%): 82%
  Population Mitochondria Different-Phenotype (%): 100%
  Population Mitotic Cells (%): 9%
  Population Normal (%): 92%
  Population Pyknosed Nuclei (%): 22%
  Population Tubulin-Different-Phenotype (%): 96%
  Total Cell Count: 112
Fibroblast [1]; [16]
  Population Apoptotic (%): 52%
  Population Fragmented Nuclei (%): 44%
  Population Healthy Nuclei (%): 43%
  Population Hoechst High Intensity Objects (%): 26%
  Population Membrane Permeable-Phenotype (%): 12%
  Population Mitochondria Different-Phenotype (%): 2%
  Population Mitotic Cells (%): 47%
  Population Normal (%): 73%
  Population Pyknosed Nuclei (%): 12%
  Population Tubulin-Different-Phenotype (%): 29%
  Total Cell Count: 231
Fibroblast [1]; [17]
  Population Apoptotic (%): 69%
  Population Fragmented Nuclei (%): 47%
  Population Healthy Nuclei (%): 44%
  Population Hoechst High Intensity Objects (%): 34%
  Population Membrane Permeable-Phenotype (%): 6%
  Population Mitochondria Different-Phenotype (%): 0%
  Population Mitotic Cells (%): 30%
  Population Normal (%): 65%
  Population Pyknosed Nuclei (%): 7%
  Population Tubulin-Different-Phenotype (%): 20%
  Total Cell Count: 249
Fibroblast [1]; [18]
  Population Apoptotic (%): 37%
  Population Fragmented Nuclei (%): 19%
  Population Healthy Nuclei (%): 45%
  Population Hoechst High Intensity Objects (%): 41%
  Population Membrane Permeable-Phenotype (%): 6%
  Population Mitochondria Different-Phenotype (%): 5%
  Population Mitotic Cells (%): 62%
  Population Normal (%): 58%
  Population Pyknosed Nuclei (%): 35%
  Population Tubulin-Different-Phenotype (%): 32%
  Total Cell Count: 362
Fibroblast [1]; [19]
  Population Apoptotic (%): 23%
  Population Fragmented Nuclei (%): 22%
  Population Hoechst High Intensity Objects (%): 47%
  Population Membrane Permeable-Phenotype (%): 4%
  Population Mitochondria Different-Phenotype (%): 0%
  Population Mitotic Cells (%): 76%
  Population Normal (%): 52%
  Population Pyknosed Nuclei (%): 32%
  Population Tubulin-Different-Phenotype (%): 34%
  Total Cell Count: 426
Fibroblast [2]; [3]
  Growth Rate: 0
Fibroblast [2]; 6 h, replicate number 2, timepoint 6 hours
  Growth Rate: 1
Fibroblast [2]; [5]
  Growth Rate: 1
Fibroblast [2]; [6]
  Growth Rate: 1
Fibroblast [2]; 18 h, replicate number 2, timepoint 18 hours
  Growth Rate: 0
Fibroblast [2]; [7]
  Growth Rate: 1
Fibroblast [2]; 24 h, replicate number 2, timepoint 24 hours
  Growth Rate: 0
